From ChEMBL document CHEMBL5058577, “EUbOPEN Chemogenomics Library 2 (Multiplex)” (2022)

Test system: HEK-293T
Assay: Multiplex assay against HEK293T
Type: toxicity, cell-based
Details: human
In short: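 With compound added, live cells were imaged on a CQ1 microscope at 37°C and 5% CO2; staining with Hoechst33342, BioTracker Green Microtubule Cytoskeleton Dye, MitoTracker Red and Annexin V Alexa Fluor 680 had been done at seeding. The CellPathfinder machine-learning gating scheme split cells into Hoechst high-intensity objects or normal cells, normal cells into healthy, pyknosed or fragmented nuclei, and pyknosed cells into mitotic or apoptotic. The tubulin, mitochondrial-mass and membrane-permeability phenotypes are per cents of healthy-nucleus cells.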

[1] = 12 h, 1 µM, compound concentration 1 uM, replicate 1
[2] = 12 h, 1 µM, compound concentration 1 uM, replicate 2
[3] = 12 h, 10 µM, compound concentration 10 uM, replicate 1
[4] = 12 h, 10 µM, compound concentration 10 uM, replicate 2
[5] = 24 h, 1 µM, compound concentration 1 uM, replicate 1
[6] = 24 h, 1 µM, compound concentration 1 uM, replicate 2
[7] = 24 h, 10 µM, compound concentration 10 uM, replicate 1
[8] = 24 h, 10 µM, compound concentration 10 uM, replicate 2
[9] = 48 h, 1 µM, compound concentration 1 uM, replicate 1
[10] = 48 h, 1 µM, compound concentration 1 uM, replicate 2
[11] = 48 h, 10 µM, compound concentration 10 uM, replicate 1
[12] = 48 h, 10 µM, compound concentration 10 uM, replicate 2

CN1C[C@H](C(=O)N[C@]2(C)O[C@@]3(O)[C@@H]4CCCN4C(=O)[C@H](Cc4ccccc4)N3C2=O)C[C@@H]2c3cccc4[nH]cc(c34)C[C@H]21.CS(=O)(=O)O [DIHYDROERGOTAMINE MESYLATE]
Population Apoptotic (%) [1]: 38% | Population Fragmented Nuclei (%) [1]: 6% | Population Healthy Nuclei (%) [1]: 84% | Population Hoechst High Intensity Objects (%) [1]: 5% | Population Membrane Permeable-Phenotype (%) [1]: 0% | Population Mitochondria Different-Phenotype (%) [1]: 41% | Population Mitotic Cells (%) [1]: 61% | Population Normal (%) [1]: 94% | Population Pyknosed Nuclei (%) [1]: 8% | Population Tubulin-Different-Phenotype (%) [1]: 26% | Total Cell Count [1]: 418 | Population Apoptotic (%) [2]: 46% | Population Fragmented Nuclei (%) [2]: 3% | Population Healthy Nuclei (%) [2]: 81% | Population Mitochondria Different-Phenotype (%) [2]: 65% | Population Mitotic Cells (%) [2]: 53% | Population Pyknosed Nuclei (%) [2]: 14% | Population Tubulin-Different-Phenotype (%) [2]: 17% | Total Cell Count [2]: 285 | Population Apoptotic (%) [3]: 31% | Population Fragmented Nuclei (%) [3]: 7% | Population Healthy Nuclei (%) [3]: 76% | Population Hoechst High Intensity Objects (%) [3]: 9% | Population Membrane Permeable-Phenotype (%) [3]: 0% | Population Mitochondria Different-Phenotype (%) [3]: 48% | Population Mitotic Cells (%) [3]: 68% | Population Normal (%) [3]: 90% | Population Pyknosed Nuclei (%) [3]: 15% | Population Tubulin-Different-Phenotype (%) [3]: 29% | Total Cell Count [3]: 403 | Population Apoptotic (%) [4]: 53% | Population Fragmented Nuclei (%) [4]: 5% | Population Healthy Nuclei (%) [4]: 80% | Population Hoechst High Intensity Objects (%) [4]: 11% | Population Mitochondria Different-Phenotype (%) [4]: 61% | Population Mitotic Cells (%) [4]: 46% | Population Normal (%) [4]: 88% | Population Pyknosed Nuclei (%) [4]: 13% | Population Tubulin-Different-Phenotype (%) [4]: 23% | Total Cell Count [4]: 435 | Population Apoptotic (%) [5]: 28% | Population Fragmented Nuclei (%) [5]: 9% | Population Healthy Nuclei (%) [5]: 80% | Population Hoechst High Intensity Objects (%) [5]: 4% | Population Membrane Permeable-Phenotype (%) [5]: 0% | Population Mitochondria Different-Phenotype (%) [5]: 28% | Population Mitotic Cells (%) [5]: 71% | Population Normal (%) [5]: 95% | Population Pyknosed Nuclei (%) [5]: 9% | Population Tubulin-Different-Phenotype (%) [5]: 20% | Total Cell Count [5]: 621 | Population Apoptotic (%) [6]: 51% | Population Fragmented Nuclei (%) [6]: 7% | Population Healthy Nuclei (%) [6]: 84% | Population Hoechst High Intensity Objects (%) [6]: 3% | Population Mitochondria Different-Phenotype (%) [6]: 41% | Population Mitotic Cells (%) [6]: 48% | Population Normal (%) [6]: 96% | Population Pyknosed Nuclei (%) [6]: 8% | Population Tubulin-Different-Phenotype (%) [6]: 12% | Total Cell Count [6]: 341 | Population Apoptotic (%) [7]: 27% | Population Fragmented Nuclei (%) [7]: 10% | Population Healthy Nuclei (%) [7]: 76% | Population Hoechst High Intensity Objects (%) [7]: 5% | Population Membrane Permeable-Phenotype (%) [7]: 0% | Population Mitochondria Different-Phenotype (%) [7]: 33% | Population Mitotic Cells (%) [7]: 72% | Population Normal (%) [7]: 94% | Population Pyknosed Nuclei (%) [7]: 13% | Population Tubulin-Different-Phenotype (%) [7]: 26% | Total Cell Count [7]: 480 | Population Apoptotic (%) [8]: 32% | Population Fragmented Nuclei (%) [8]: 9% | Population Healthy Nuclei (%) [8]: 84% | Population Hoechst High Intensity Objects (%) [8]: 6% | Population Mitochondria Different-Phenotype (%) [8]: 39% | Population Mitotic Cells (%) [8]: 67% | Population Normal (%) [8]: 93% | Population Pyknosed Nuclei (%) [8]: 6% | Population Tubulin-Different-Phenotype (%) [8]: 16% | Total Cell Count [8]: 567 | Population Apoptotic (%) [9]: 29% | Population Fragmented Nuclei (%) [9]: 14% | Population Healthy Nuclei (%) [9]: 78% | Population Hoechst High Intensity Objects (%) [9]: 2% | Population Membrane Permeable-Phenotype (%) [9]: 1% | Population Mitochondria Different-Phenotype (%) [9]: 17% | Population Mitotic Cells (%) [9]: 70% | Population Normal (%) [9]: 97% | Population Pyknosed Nuclei (%) [9]: 6% | Population Tubulin-Different-Phenotype (%) [9]: 11% | Total Cell Count [9]: 1011 | Population Apoptotic (%) [10]: 28% | Population Fragmented Nuclei (%) [10]: 12% | Population Healthy Nuclei (%) [10]: 82% | Population Membrane Permeable-Phenotype (%) [10]: 0% | Population Mitochondria Different-Phenotype (%) [10]: 23% | Population Mitotic Cells (%) [10]: 71% | Population Pyknosed Nuclei (%) [10]: 5% | Population Tubulin-Different-Phenotype (%) [10]: 9% | Total Cell Count [10]: 524 | Population Apoptotic (%) [11]: 22% | Population Fragmented Nuclei (%) [11]: 15% | Population Healthy Nuclei (%) [11]: 76% | Population Hoechst High Intensity Objects (%) [11]: 2% | Population Membrane Permeable-Phenotype (%) [11]: 0% | Population Mitochondria Different-Phenotype (%) [11]: 20% | Population Mitotic Cells (%) [11]: 77% | Population Normal (%) [11]: 97% | Population Pyknosed Nuclei (%) [11]: 7% | Population Tubulin-Different-Phenotype (%) [11]: 12% | Total Cell Count [11]: 778 | Population Apoptotic (%) [12]: 31% | Population Healthy Nuclei (%) [12]: 77% | Population Hoechst High Intensity Objects (%) [12]: 1% | Population Mitochondria Different-Phenotype (%) [12]: 21% | Population Mitotic Cells (%) [12]: 68% | Population Normal (%) [12]: 98% | Population Pyknosed Nuclei (%) [12]: 6% | Population Tubulin-Different-Phenotype (%) [12]: 11% | Total Cell Count [12]: 793
